{"source": "paper PMC10754386", "about": "(Acta physiologica (Oxford, England), 2022)", "key": {"mice": {"tested_on": "mice", "experiment": "Plasma counterregulatory hormones", "format": "in vivo, mouse", "details": "NCD-WT mice; acute insulin for 30 minutes; n = 7; Figure 2B,C"}, "IR, IRS-1, mTOR, AKT": {"tested_on": "IR, IRS-1, mTOR, AKT", "experiment": "Immunoblotting of phosphorylation signals in primary hepatocytes", "format": "cell-based, mouse", "details": "cultured hepatocytes; immunoblot; n = 3; Figure 6A–D"}, "CST-KO mice": {"tested_on": "CST-KO mice", "experiment": "Liver glycogen content in NCD-CST-KO mice", "format": "in vivo, mouse", "details": "fed state, insulin 30 min, Figure 4B"}, "NCD-WT mice": {"tested_on": "NCD-WT mice", "experiment": "Liver glycogen content in NCD-WT mice", "format": "in vivo, mouse"}, "GSK-3β": {"tested_on": "GSK-3β", "experiment": "Immunoblotting of GSK-3β in liver", "format": "in vivo, mouse", "details": "liver of fasted NCD-WT and DIO-WT mice; immunoblot; n = 4; Figure 9A,B"}, "PI3-kinase": {"tested_on": "PI3-kinase", "experiment": "PI-3-kinase activity in anti-p85 immunoprecipitates of hepatocytes", "format": "cell-based, mouse", "details": "CST 100 nM for 1 hour, insulin 10 nM for 10 minutes, Figure 6E", "outline": "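Mouse hepatocytes were left untreated or exposed to CST (100 nM, 1 hr) or insulin (10 nM, 10 min), then lysed. Anti-p85 immunoprecipitates were washed and assayed with phosphatidylinositol substrate and γ-32P-ATP. Labelled lipids were extracted, mixed with reference lipids and separated by TLC (CHCl3–MeOH–H2O–NH4OH (25%), 45:35:8.5:1.5). PI3P was detected by autoradiography.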"}}, "data": [{"substance": "insulin", "values": [{"measurement": "effect on plasma noradrenaline and adrenaline levels", "setting": "mice", "value": "raised plasma noradrenaline and adrenaline levels only in the fasted state"}, {"measurement": "effect on tyrosine phosphorylation of IR and IRS-1", "setting": "IR, IRS-1, mTOR, AKT", "value": "stimulated tyrosine phosphorylation"}, {"measurement": "effect on hepatic glycogen content", "setting": "CST-KO mice", "value": "failed to increase"}, {"measurement": "effect on liver glycogen level", "setting": "NCD-WT mice; fasted NCD-WT mice, insulin 30 minutes, CST 2 μg/g body weight acute (1 hour) and chronic (10–15 days), Figure 1A,C,D", "value": "restored glycogen level"}, {"measurement": "fold increase in hepatic glycogen content", "setting": "NCD-WT mice; fasted lean mice, CST or insulin alone", "value": "> fivefold"}, {"measurement": "effect on GSK-3β Ser9 phosphorylation", "setting": "GSK-3β", "value": "increased GSK-3β Ser9 phosphorylation"}, {"measurement": "effect on PI3-kinase activity (PI3P formation)", "setting": "PI3-kinase", "value": "stimulated PI3-kinase activity"}]}]}
